Compounds with a hit are over-represented: about 2.7% of the library has one in this group of screens.
VIM-2 inhibitor – inhibitors of Pseudomonas aeruginosa VIM-2 metallo-beta-lactamase. purified VIM-2, nitrocefin hydrolysis, epi-absorbance fluorescence. inhibition, % at 5.6 µM. hit rate 0.89% among 290,000. AID 1527;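 active means inhibition above the mean of all tested compounds plus 3 SD, cutoff set per screening run, cut at about 7.5% in these data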;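 further: red hydrolysis product quenches plate fluorescence so inhibitors raise well fluorescence; 0% = enzyme with DMSO and 100% = DMSO without enzyme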
PfM18AAP inh – PfM18AAP enzyme inhibition | inhibition, % at 7.35 µM | hit rate 1.2% among 290,000 | recombinant PfM18AAP, H-Glu-NHMec fluorogenic cleavage;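 active means inhibition above the campaign mean inhibition over all tested compounds plus 3 SD, cut at about 28% in these data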;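 further: 0% = plate median of test compound wells and 100% = 2 mM ZnCl2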
CTSL1 counter – counter-screen for PFM18AAP inhibitors: inhibitors of F. hepatica cathepsin L1 | recombinant F. hepatica cathepsin L1, Z-Leu-Arg-MCA fluorescence | inhibition, % at 5.96 µM | hit rate 0.49% among 300,000 | AID 1906;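 active means inhibition above the mean of all tested compounds plus 3 SD, set per screening campaign, cut at about 17% in these data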;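 further: 0% = plate median of test compound wells and 100% = 1 µM Z-Phe-Ala-diazomethylketone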
IMP-1 inh – blocks Pseudomonas aeruginosa IMP-1 metallo-beta-lactamase | purified IMP-1, nitrocefin hydrolysis, epi-absorbance fluorescence | hit rate 0.45% among 290,000 | inhibition, % at 5.6 µM;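 active means inhibition above the mean plus 3 SD of all compounds in the same screening run, cut at about 4.5% in these data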;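 further: 0% = IMP-1 with DMSO and 100% = DMSO wells lacking enzyme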
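Test system: recombinant IMP-1 enzyme, purified / Medium: HEPES buffer pH 7.1 with ZnSO4 and Brij 35 / Doses: single dose, 5.6 µM / Times: 25 °C, 15 min preincubation, 25 min reaction / Detection: Epi-absorbance via hydrolysed-nitrocefin quenching of white-plate fluorescence, 480/530 nm, EDTA stop / Evaluation: percent inhibition from optical density relative to buffer-blank wells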
VIM-2 inh confirm – VIM-2 inhibition, confirmation assay; shares compounds with IMP-1 inh; purified VIM-2 enzyme, nitrocefin absorbance; inhibition, % at 5.6 µM; hit rate 73% among 200; in the data active means inhibition above about 8%;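 further: 0% = enzyme with vehicle and 100% = no enzyme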
TEM-1 counter – blocks E. coli TEM-1 beta-lactamase, VIM-2 IMP-1 counter-screen; shares compounds with IMP-1 inh; nitrocefin absorbance inhibition; inhibition, % at 5.6 µM; hit rate 50% among 200; AID 2184; in the data active means inhibition above about 0.66%
Target sequence (P62593 whole entry, looked up): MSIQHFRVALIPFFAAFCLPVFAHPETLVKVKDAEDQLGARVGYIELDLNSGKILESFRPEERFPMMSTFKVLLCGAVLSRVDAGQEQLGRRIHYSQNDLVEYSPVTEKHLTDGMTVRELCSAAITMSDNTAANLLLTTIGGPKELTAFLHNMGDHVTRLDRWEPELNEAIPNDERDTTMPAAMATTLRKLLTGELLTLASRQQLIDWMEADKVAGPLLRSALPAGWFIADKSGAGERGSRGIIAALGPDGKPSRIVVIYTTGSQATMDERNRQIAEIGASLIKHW
IMP-1 confirm – confirmation of P. aeruginosa IMP-1 metallo-beta-lactamase inhibitors | AID 2189 | hit rate 60% among 200 | purified IMP-1 enzyme, absorbance substrate hydrolysis | inhibition, % at 5.6 µM | shares compounds with IMP-1 inh; in the data active means inhibition above about 4.9%;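 further: 0% = enzyme with vehicle and 100% = vehicle without enzyme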
* = called active by the depositor; x = not tested or not shown.

SMILES	VIM-2 inhibitor	PfM18AAP inh	CTSL1 counter	IMP-1 inh	VIM-2 inh confirm	TEM-1 counter	IMP-1 confirm
O=C(/C=C/c1ccncc1)c1cc(Cl)ccc1O	-2.3	10.4	1.9	-2.6	x	x	x
CCN(CC)c1ccc(/C=C/C(=O)c2ccc(Br)cc2)cc1	13.7*	1.0	2.5	8.0*	33.5*	47.6*	30.9*
CCc1cc(=O)oc2cc(C)c(CN3CCCCC3)c(O)c12	13.4*	9.7	-0.9	18.5*	4.4	-4.8	-0.6
Cc1ccc(NC(=O)C2C(c3ccccc3)C=CC(c3ccccc3)C2C(=O)O)cc1 (configuration not stated)	45.5*	6.9	-0.3	85.3*	6.8	-3.5	61.2*
Clc1ccc(CNCCC2=CCCCC2)cc1	-0.9	2.2	-0.4	-1.6	x	x	x
Cn1c2ccccc2c2cc(C(=O)NNS(=O)(=O)c3ccc(F)cc3)sc21	7.1	5.3	2.5	5.0*	-0.7	-5.6	-2.2
O=C1/C(=C/c2cccnc2)SC(=S)N1c1ccc(F)cc1	-2.3	11.1	-2.5	-1.1	x	x	x
COc1ccc(/C=C2\SC(=O)NC2=S)cc1OC	11.9*	17.7	-1.3	6.8*	3.4	-8.9	-4.7
COc1ccc(N2CCN(C(=O)CCC(=O)N3CC(C)Oc4ccc(C)cc43)CC2)cc1 (configuration not stated)	-1.0	13.1	2.1	-0.6	x	x	x
CCOC(=O)C1(Cc2cccc(OC)c2)CCN(Cc2ccc(C)s2)CC1	-2.7	-10.4	-2.6	-2.1	x	x	x
Cc1nn(-c2ccccc2)c(Cl)c1/C=C(\CC(=O)O)c1nc2ccccc2s1	23.8*	-2.6	7.8	8.4*	37.2*	-4.7	5.5*
c1ccc(SSc2ccccc2)cc1	-3.2	0.3	3.0	-4.3	x	x	x
Cc1ccc2[nH]cc(/C=C/c3cc[n+](C)cc3)c2c1	15.0*	11.1	x	5.7*	14.7*	5.1*	5.9*
O=C(CSc1nnc(-c2ccc(O)cc2)n1-c1ccccc1)CC(=O)Nc1ccccc1	15.9*	32.8*	11.1	7.9*	0.0	-4.7	-3.0
COC(=O)c1ccc(N2NC(=O)/C(=C/c3cc(OC)c(OC)c(OC)c3)C2=O)cc1	-4.5	6.4	3.4	-2.9	x	x	x
CCOc1ccc(-c2cc(C(=O)NCCCn3ccnc3)c3cc(Br)ccc3n2)cc1	17.1*	13.5	2.5	32.7*	20.6*	-2.0	41.4*
CN(C)c1ccc(/C=C/C(=O)c2cc(Cl)ccc2O)cc1	15.0*	-2.1	3.4	19.8*	24.3*	34.5*	22.3*
O=C1/C(=C/c2cccnc2)SC(=S)N1c1ccc(O)cc1	9.2*	18.6	-1.3	6.0*	11.2*	-2.7	-1.7
Cc1ccc(NC=C(S(=O)(=O)c2ccccc2)S(=O)(=O)c2ccccc2)c(C)c1	-0.1	-0.9	2.6	-1.7	x	x	x
c1ccc(CCNc2ccc3nncn3n2)cc1	-2.6	3.5	-2.5	-1.9	x	x	x
CC(C)(C)c1ccc(-c2c(C(=O)O)c(C(=O)O)c3n2CSC3)cc1	20.2*	6.4	-2.0	20.4*	17.3*	-4.8	12.4*
O=C(O)c1ccc(S(=O)(=O)N2CCCC2)cc1	-2.3	1.5	-0.6	-2.6	x	x	x
O=C1/C(=C\c2cc(Cl)c(O)c(Cl)c2)SC(=S)N1Cc1ccccc1	17.5*	4.8	x	18.4*	17.7*	54.5*	14.5*
O=C(CC(SCc1ccco1)c1ccc(O)cc1)c1cccs1 (configuration not stated)	7.7	24.6	1.1	16.1*	9.2*	-4.0	-0.2
C#CCOc1c(Cl)cc(/C=C2/C(=O)ON=C2C)cc1OC	2.1	8.5	0.8	-0.9	x	x	x
SMILES	VIM-2 inhibitor	PfM18AAP inh	CTSL1 counter	IMP-1 inh	VIM-2 inh confirm	TEM-1 counter	IMP-1 confirm
CCN(CC)c1ccc(/C=C(\C#N)C(=O)NCc2ccco2)cc1	18.0*	9.4	23.1*	5.3*	-3.0	-5.6	-3.7
CSC1=NC(=O)/C(=C\c2cccc3ccccc23)S1	-1.2	-1.4	-0.8	-1.3	x	x	x
Cc1nn(-c2ccc(F)cc2)c(Cl)c1/C=C(\CC(=O)O)c1nc2ccccc2s1	32.2*	-2.9	3.3	7.9*	34.1*	-2.1	1.0
CC(C)N1CCc2c(sc(NC(=O)c3nc4ccccc4s3)c2C(N)=O)C1	-1.4	7.9	1.0	-2.7	x	x	x
COc1ccc2cc(C)c3nnc(SCC(=O)Nc4cc(OC)c(OC)cc4C(=O)O)n3c2c1	0.5	-3.2	-4.2	-1.0	x	x	x
CC(C)(C)S(=O)c1cccs1 (configuration not stated)	1.6	7.9	3.8	-0.4	x	x	x
CC(C)C[C@H](NC(=O)N1CCN(c2ccccc2)CC1)C(=O)O	-0.4	1.5	0.1	-0.6	x	x	x
C[n+]1cc(C(=O)N2CCCCC2)ccc1/C=C/c1c[nH]c2ccccc12	7.2	4.0	5.1	4.9*	13.8*	0.5*	5.6*
CC1(C)CC(=O)C2=C(C1)OC(N)=C(C#N)C2Cc1ccccc1 (configuration not stated)	-2.6	7.8	-5.3	-0.6	x	x	x
CC(NC(=O)c1cccs1)C(S)c1ccccc1 (configuration not stated)	41.1*	4.9	-3.0	21.5*	46.6*	-5.8	48.5*
COc1ccc(NC(=O)NS(=O)(=O)c2ccc(C)cc2)cn1	16.1*	24.7	x	11.9*	-0.2	-2.0	-2.6
O=C(COc1cccc2cccnc12)N/N=C1\SCC(=O)N1CCc1ccccc1	-3.5	1.5	0.4	-1.7	x	x	x
COc1ccccc1C(=O)N/C(=C/c1ccco1)C(=O)Nc1cccc(C(=O)O)c1	-5.4	16.5	-1.4	-3.7	x	x	x
CCCCNc1ccc2c3c(cccc13)C(=O)N(CCCC)C2=O	14.6*	-3.6	x	12.2*	22.3*	62.7*	18.3*
C/C(=N\NC(=O)COc1ccc(C)cc1C(C)C)c1ccc(-n2ccnc2)cc1	-4.9	3.2	3.2	0.6	x	x	x
O=C(O)CCNC(=O)C12CC3CC(CC(C3)C1)C2	-2.0	-5.6	-0.5	-3.0	x	x	x
CCc1cc(=O)oc2cc(C)c(CN3CCCC3)c(O)c12	15.5*	0.9	-1.2	20.1*	17.6*	-0.8	8.8*
CN1/C(=C\C=C2/C(=O)Oc3ccccc3C2=O)C(C)(C)c2ccccc21	9.6*	8.9	7.8	12.6*	30.6*	45.1*	24.3*
COc1cc(/C(C)=N\NC(=O)CSc2nc3ccccc3n2C)ccc1O	-4.0	9.5	-4.8	-2.3	x	x	x
CCOC(=O)C1C2C=CC3(CN(c4ccccc4CC)C(=O)C13)O2 (configuration not stated)	-1.3	6.6	0.4	-3.3	x	x	x
C/C(=N\Nc1ncnc2sc(C)c(C)c12)c1ccccn1	13.7*	19.4	1.1	12.7*	38.3*	7.1*	3.7
CC[n+]1ccc(/C=C/c2c[nH]c3ccccc23)cc1	8.2*	1.5	0.4	5.6*	8.1*	2.7*	3.8

Assay outcomes deposited in PubChem by The Scripps Research Institute Molecular Screening Center.
